Measured values reported in ChEMBL document CHEMBL1149264, “Discovery of novel phenolic antioxidants as inhibitors of vascular cell adhesion molecule-1 expression for use in chronic inflammatory diseases” (J Med Chem, 2004).
Active and inactive are the calls of the source. The rule behind the calls is not given here.

What was measured:
[1] = Inhibition of TNF-alpha-stimulated VCAM1 expression in endothelial cells; format: functional, cell-based; details: Homo sapiens, Endothelial cell
[2] = target: T1, Polyunsaturated fatty acid lipoxygenase ALOX15 (Homo sapiens, UniProt P16050); experiment: Inhibition of 15-lipoxygenase by LMB assay
T1 sequence (P16050 whole entry): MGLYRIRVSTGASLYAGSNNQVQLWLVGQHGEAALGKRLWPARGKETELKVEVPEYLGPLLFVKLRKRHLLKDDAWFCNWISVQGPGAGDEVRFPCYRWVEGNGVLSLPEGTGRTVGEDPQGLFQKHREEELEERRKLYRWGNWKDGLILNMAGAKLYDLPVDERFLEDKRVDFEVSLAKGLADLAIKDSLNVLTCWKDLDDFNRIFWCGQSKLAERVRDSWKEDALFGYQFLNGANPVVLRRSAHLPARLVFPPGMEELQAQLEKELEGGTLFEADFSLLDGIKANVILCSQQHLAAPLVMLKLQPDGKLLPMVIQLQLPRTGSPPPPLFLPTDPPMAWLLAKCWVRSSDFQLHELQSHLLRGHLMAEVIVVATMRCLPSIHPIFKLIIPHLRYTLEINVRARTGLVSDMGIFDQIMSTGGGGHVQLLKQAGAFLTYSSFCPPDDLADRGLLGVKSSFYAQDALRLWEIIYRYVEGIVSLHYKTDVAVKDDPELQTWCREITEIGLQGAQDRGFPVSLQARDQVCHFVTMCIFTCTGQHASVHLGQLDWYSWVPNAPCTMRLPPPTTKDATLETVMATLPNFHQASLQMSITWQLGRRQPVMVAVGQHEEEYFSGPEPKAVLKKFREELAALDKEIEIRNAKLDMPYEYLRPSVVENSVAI

[3] = Inhibition of LPS-induced TNFalpha secretion in human PBMN cells by ELISA; format: functional, cell-based
Method in brief: (§1)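 Fresh cryopreserved human PBMCs at 1 million cells/mL in lymphocyte growth media-3 were pretreated with compound for 1 h, then stimulated with LPS 1 μg/mL for a further 2 h with compound present. Secreted TNF-α, IL-6 and IL-1β in conditioned media measured by human ELISA, in duplicate (mean ± SD). Experiments repeated at least three times.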

[4] = Inhibition of LPS-induced IL1-beta secretion in human PBMN cells by ELISA; format: functional, cell-based; method in brief: as §1
[5] = Inhibition of LPS-induced IL6 secretion in human PBMN cells by ELISA; format: functional, cell-based; method in brief: as §1
[6] = system: Mus musculus; experiment: Inhibition of mBSA-induced paw-swelling in DTH BALB/c mouse model at 50 mg/kg, sc; format: functional; details: route subcutaneous
Method in brief: (§2)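 Male BALB/c mice (20-25 g) sensitized on day 0 with intradermal abdominal mBSA (5 mg/mL)/Freund's complete adjuvant 1:1 emulsion. On day 7 challenged with mBSA in the right hind footpad, saline in the left. Compound given s.c. 24 h and 2 h before challenge; cyclosporin A 20 mg/kg as reference. Feet weighed 24 h post-challenge; swelling inhibition relative to vehicle group (100%). ANOVA with Fisher's PLSD.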

[7] = system: Mus musculus; experiment: Inhibition of mBSA-induced paw-swelling in DTH BALB/c mouse model at 25 mg/kg, sc; format: functional; details: route subcutaneous; method in brief: as §2
[8] = system: Syrian golden hamster; experiment: Effect on LDL level in hypercholesterolemic golden Syrian hamster; format: functional, Mesocricetus auratus; design: unit not given here
Method in brief: (§3)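 Male golden Syrian hamsters (110-120 g), housed singly, given compound mixed into powdered chow at 150 mg/kg/d for two weeks. After an overnight fast and ketamine/xylazine i.p. anesthesia, blood was taken by cardiac puncture or abdominal aorta. Plasma was fractionated by FPLC and lipoprotein cholesterol measured enzymatically. Dunnett's test against controls.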

[9] = system: Syrian golden hamster; experiment: Effect on HDL level in hypercholesterolemic golden Syrian hamster; format: functional, Mesocricetus auratus; design: unit not given here; method in brief: as §3
[10] = species on record: Rattus norvegicus; experiment: Inhibition of artheriosclerosis in allograft recipient rat; format: functional, organism-based
[11] = system: PBMN; experiment: Inhibition of LPS-induced IL1-beta secretion in human PBMN cells at 10 uM by ELISA; format: functional, cell-based; method in brief: as §1

CC(C)(Sc1cc(C(C)(C)C)c(O)c(C(C)(C)C)c1)Sc1ccc(C(C)(C)C)c(OCCCCO)c1C(C)(C)C
IC50 [1]: 125 µM

CCOCC(O)COc1c(C(C)(C)C)ccc(SC(C)(C)Sc2cc(C(C)(C)C)c(O)c(C(C)(C)C)c2)c1C(C)(C)C (centres undefined)
IC50 [1]: > 50 µM

CC(C)(Sc1cc(C(C)(C)C)c(O)c(C(C)(C)C)c1)Sc1ccc(C(C)(C)C)c(OC[C@H]2OC(=O)[C@H](O)[C@@H]2O)c1C(C)(C)C
IC50 [1]: 13 µM

CC(C)(Sc1cc(C(C)(C)C)c(O)c(C(C)(C)C)c1)Sc1ccc(C(C)(C)C)c(OC[C@@H](O)[C@@H](O)[C@H](O)[C@@H](O)CO)c1C(C)(C)C
IC50 [1]: 15 µM | IC50 [2]: 12 µM | IC50 [3]: 1.8 µM | IC50 [4]: 2.2 µM | IC50 [5]: 1 µM | inhibition in vivo at 50 mg/kg [6]: 58% | inhibition in vivo at 25 mg/kg [7]: 29% | Activity [8]: 30 | Activity [9]: 94

CC(C)(Sc1cc(C(C)(C)C)c(O)c(C(C)(C)C)c1)Sc1cc(C(C)(C)C)c(OC(=O)CCC(=O)O)c(C(C)(C)C)c1 [SUCCINOBUCOL]
IC50 [1]: 6 µM

CC(C)(Sc1cc(C(C)(C)C)c(O)c(C(C)(C)C)c1)Sc1ccc(C(C)(C)C)c(OC[C@H](O)[C@@H](O)CO)c1C(C)(C)C
IC50 [1]: 6 µM | IC50 [3]: 4 µM | IC50 [4]: 7.7 µM | IC50 [5]: 1.7 µM | inhibition in vivo at 50 mg/kg [6]: 58% | inhibition in vivo at 25 mg/kg [7]: 29%

C=CC(=O)OCCCCOc1c(C(C)(C)C)ccc(SC(C)(C)Sc2cc(C(C)(C)C)c(O)c(C(C)(C)C)c2)c1C(C)(C)C
IC50 [1]: 75 µM

CC(C)(Sc1cc(C(C)(C)C)c(O)c(C(C)(C)C)c1)Sc1ccc(C(C)(C)C)c(OCC(O)CO)c1C(C)(C)C (centres undefined)
IC50 [1]: 30 µM

CC(C)(Sc1cc(C(C)(C)C)c(O)c(C(C)(C)C)c1)Sc1cc(C(C)(C)C)c(OCCCC(=O)O)c(C(C)(C)C)c1 [ELSIBUCOL]
IC50 [1]: 11 µM | Activity [10]: Active

CC(=O)OC(CO)COc1c(C(C)(C)C)ccc(SC(C)(C)Sc2cc(C(C)(C)C)c(O)c(C(C)(C)C)c2)c1C(C)(C)C (centres undefined)
IC50 [1]: 33 µM

CC(C)(Sc1cc(C(C)(C)C)c(OCC(=O)O)c(C(C)(C)C)c1)Sc1ccc(C(C)(C)C)c(OCC(=O)O)c1C(C)(C)C
IC50 [1]: > 50 µM | IC50 [2]: > 125 µM | IC50 [3]: > 10 µM | IC50 [4]: > 10 µM | IC50 [5]: > 10 µM

CC(C)(Sc1cc(C(C)(C)C)c(O)c(C(C)(C)C)c1)Sc1ccc(C(C)(C)C)c(OC[C@H]2OC(O)[C@H](O)[C@@H](O)[C@@H]2O)c1C(C)(C)C (some centres undefined)
IC50 [1]: 10 µM | IC50 [2]: 10 µM | IC50 [3]: 1.9 µM | Activity [11]: Active | IC50 [5]: 1.6 µM | inhibition in vivo at 50 mg/kg [6]: 58% | inhibition in vivo at 25 mg/kg [7]: 29% | Activity [8]: 9 | Activity [9]: 63

CC(C)(Sc1cc(C(C)(C)C)c(O)c(C(C)(C)C)c1)Sc1ccc(C(C)(C)C)c(OCCC(=O)O)c1C(C)(C)C
IC50 [1]: 7 µM

CC(C)(Sc1cc(C(C)(C)C)c(O)c(C(C)(C)C)c1)Sc1ccc(C(C)(C)C)c(OCC(=O)NC(CO)CO)c1C(C)(C)C
IC50 [1]: 6 µM

CC(C)(Sc1cc(C(C)(C)C)c(O)c(C(C)(C)C)c1)Sc1ccc(C(C)(C)C)c(O/C=C/CO)c1C(C)(C)C
IC50 [1]: 55 µM

CC(C)(Sc1cc(C(C)(C)C)c(O)c(C(C)(C)C)c1)Sc1cc(C(C)(C)C)c(O)c(C(C)(C)C)c1 [PROBUCOL]
IC50 [3]: > 40 µM | IC50 [4]: > 40 µM | IC50 [5]: > 40 µM
